≈ marks a conversion by molar mass, not a printed value. Where two headings read alike, the source gives them in different places.
Key:
[1] = test system: Escherichia coli (ATCC 8739); test: MIC, broth microdilution; type: cell-based; settings: ATCC8739, read-out: Minimum inhibitory concentration (MIC), EC
Method in brief: (§1)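 Broth microdilution per CLSI in Mueller-Hinton broth, using two-fold serial dilutions of test compound and reference drugs from 512 to 0.25. Bacterial broth cultures were grown 2-6 h to 0.5 McFarland turbidity, then diluted with sterile solution to the final inoculum. MIC is reported in µg/mL.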

[2] = test system: Pseudomonas aeruginosa (MCCB 0035); test: MIC, broth microdilution; type: cell-based; settings: read-out: Minimum inhibitory concentration (MIC), PA
Method in brief: as §1

[3] = test system: Klebsiella aerogenes (NCIM-2098); test: MIC, broth microdilution; type: cell-based; settings: NCIM2098, read-out: Minimum inhibitory concentration (MIC), KA
Method in brief: (§2)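 Antibacterial MICs by CLSI broth microdilution in Mueller-Hinton broth. Test compounds and standard drugs are serially diluted two-fold from 512 to 0.25. The bacterial broth culture is grown 2-6 h to a 0.5 McFarland turbidity, then adjusted with sterile solution to the final inoculum.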

[4] = test system: Staphylococcus aureus (ATCC 29213); test: MIC, broth microdilution; type: cell-based; settings: ATCC29213, read-out: Minimum inhibitory concentration (MIC), SA
Method in brief: as §2

[5] = test system: Bacillus cereus (NCIM-2458); test: MIC, broth microdilution; type: cell-based; settings: NCIM2458, read-out: Minimum inhibitory concentration (MIC), BC
Method in brief: as §1

[6] = test system: Aspergillus niger (NCIM 2191); test: MIC, broth microdilution; type: cell-based; settings: NCIM2191, read-out: Minimum inhibitory concentration (MIC), AN
Method in brief: (§3)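 Antifungal MICs by CLSI broth microdilution in Sabouraud liquid medium. Test compounds and standard drugs are serially diluted two-fold from 512 to 0.25. The fungal broth culture is grown 24 h at 35 °C to a 0.5 McFarland turbidity, then adjusted with sterile solution to the final inoculum.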

[7] = test system: Candida albicans (NCIM 2087); test: MIC, broth microdilution; type: cell-based; settings: NCIM2087, read-out: Minimum inhibitory concentration (MIC), CA
Method in brief: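 CLSI broth microdilution in Sabouraud liquid medium, with test compound two-fold serially diluted from 512 to 0.25. Fungal broth culture grown 24 h at 35 °C to 0.5 McFarland turbidity, then adjusted with sterile solution to a final […] inoculum. MIC expressed in µg/mL.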

[8] = test system: Aspergillus fumigatus (NCIM 2081); test: MIC, broth microdilution; type: cell-based; settings: NCIM2081, read-out: Minimum inhibitory concentration (MIC), AF
Method in brief: as §3

[9] = test system: Cryptococcus neoformans (ATCC 9011); test: MIC, broth microdilution; type: cell-based; settings: ATCC9011, read-out: Minimum inhibitory concentration (MIC), CN
Method in brief: as §3

[10] = test system: Escherichia coli (ATCC 8739); test: Agar disk diffusion, inhibition zone; type: cell-based; settings: 100 µg/8 mm disc, triplicate, mean ± SD
Method in brief: (§4)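 Agar disk diffusion on Mueller-Hinton agar plates seeded with a standard bacterial suspension. Test compound stock in DMSO, diluted with distilled water; 8 mm sterile filter-paper discs soaked in the solution. Ampicillin was the reference. Plates incubated at 35 °C for 24 h, in triplicate. Read-out is the average inhibition-zone diameter (mm) around each disc.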

[11] = test system: Pseudomonas aeruginosa (MCCB 0035); test: Agar disk diffusion, inhibition zone; type: cell-based; settings: 100 µg/8 mm disc, triplicate, mean ± SD
[12] = test system: Salmonella typhimurium (NCIM-2501); test: Agar disk diffusion, inhibition zone; type: cell-based; settings: 100 µg/8 mm disc, triplicate, mean ± SD
[13] = test system: Klebsiella aerogenes (NCIM-2098); test: Agar disk diffusion, inhibition zone; type: cell-based; settings: 100 µg/8 mm disc, triplicate, mean ± SD
[14] = test system: Staphylococcus aureus (ATCC 29213); test: Agar disk diffusion, inhibition zone; type: cell-based; settings: 100 µg/8 mm disc, triplicate, mean ± SD
Method in brief: as §4

[15] = test system: Bacillus cereus (NCIM-2458); test: Agar disk diffusion, inhibition zone; type: cell-based; settings: 100 µg/8 mm disc, triplicate, mean ± SD
[16] = test system: Lactobacillus casei (NCIM-2651); test: Agar disk diffusion, inhibition zone; type: cell-based; settings: 100 µg/8 mm disc, triplicate, mean ± SD
[17] = test system: Streptococcus pneumonia (ATCC 49619); test: Agar disk diffusion, inhibition zone; type: cell-based; settings: 100 µg/8 mm disc, triplicate, mean ± SD
[18] = test system: Aspergillus niger (NCIM 2191); test: Agar disk diffusion, inhibition zone; type: cell-based; settings: 100 µg/8 mm disc, triplicate, mean ± SD
Method in brief: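 For the fungal strain, discs soaked in test compound solution (DMSO stock diluted with distilled water) sat on seeded Mueller-Hinton agar. Clotrimazole was the reference. Incubation ran 48 h at 35 °C, in triplicate. Zone of growth inhibition recorded in mm as the mean diameter around each disc.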

[19] = test system: Candida albicans (NCIM 2087); test: Agar disk diffusion, inhibition zone; type: cell-based; settings: 100 µg/8 mm disc, triplicate, mean ± SD
[20] = test system: Aspergillus fumigatus (NCIM 2081); test: Agar disk diffusion, inhibition zone; type: cell-based; settings: 100 µg/8 mm disc, triplicate, mean ± SD
[21] = test system: Cryptococcus neoformans (ATCC 9011); test: Agar disk diffusion, inhibition zone; type: cell-based; settings: 100 µg/8 mm disc, triplicate, mean ± SD
[22] = test system: Vaccinia virus; test: microbe, parasite or virus in culture; type: cell-based; settings: Orthopoxvirus vaccinia, HEL, read-out: Antiviral EC50, Vaccinia virus
[23] = test system: Adeno virus-2; test: CPE reduction assay in HEL cells; type: cell-based; settings: read-out: Antiviral EC50, Adeno virus-2
[24] = test system: Human Coronavirus (229E); test: CPE reduction assay in HEL cells; type: cell-based; settings: read-out: Antiviral EC50, Human Coronavirus (229E)
[25] = test system: Para-influenza-3 virus; test: CPE reduction assay in Vero cells; type: cell-based, Parainfluenza-3 virus; settings: Vero, read-out: Antiviral EC50, Para-influenza-3 virus
[26] = test system: Reovirus-1; test: CPE reduction assay in Vero cells; type: cell-based; settings: read-out: Antiviral EC50, Reovirus-1
[27] = test system: Sindbis virus; test: CPE reduction assay in Vero cells; type: cell-based; settings: read-out: Antiviral EC50, Sindbis virus
[28] = test system: Coxsackie virus B4; test: CPE reduction assay in Vero cells; type: cell-based; settings: Enterovirus B, read-out: Antiviral EC50, Coxsackie virus B4
[29] = test system: Punta Toro virus; test: CPE reduction assay in Vero cells; type: cell-based; settings: read-out: Antiviral EC50, Punta Toro virus
[30] = test system: Yellow Fever virus; test: microbe, parasite or virus in culture; type: cell-based; settings: Yellow fever virus, Vero, read-out: Antiviral EC50, Yellow Fever virus
[31] = test system: Influenza A/H1N1 A/Ned/378/05; test: CPE reduction assay in MDCK cells; type: cell-based; settings: Influenza A virus
[32] = test system: Influenza A/H3N2 A/HK/7/87; test: CPE reduction assay in MDCK cells; type: cell-based; settings: Influenza A virus
[33] = test system: Influenza B B/Ned/537/05; test: CPE reduction assay in MDCK cells; type: cell-based; settings: Influenza B virus, read-out: Antiviral EC50, Influenza B B/Ned/537/05, MTS
[34] = test system: Human embryonic lung (HEL) cells; settings: HEL cell cultures; microscopically detectable alteration of normal cell morphology
[35] = test system: Vero cells; settings: Vero cell cultures; microscopically detectable alteration of normal cell morphology
[36] = test system: Madin Darby canine kidney (MDCK) cells; settings: dog
[37] = test system: MT4 cells; settings: MT4 cell cultures; colorimetric MTT cell viability assay
[38] = read-out: Antiviral EC50, Influenza A/H1N1 A/Ned/378/05, MTS
[39] = read-out: Antiviral EC50, Influenza A/H1N1 A/Ned/378/05, visual CPE score
[40] = read-out: Antiviral EC50, Influenza A/H3N2 A/HK/7/87, MTS
[41] = read-out: Antiviral EC50, Influenza A/H3N2 A/HK/7/87, visual CPE score

Row | Compound | MIC [1] | MIC [2] | MIC [3] | MIC [4] | MIC [5] | MIC [6] | MIC [7] | MIC [8] | MIC [9] | Diameter of growth inhibition zone, EC [10] | Diameter of growth inhibition zone, PA [11] | Diameter of growth inhibition zone, ST [12] | Diameter of growth inhibition zone, KA [13] | Diameter of growth inhibition zone, SA [14] | Diameter of growth inhibition zone, BC [15] | Diameter of growth inhibition zone, LC [16] | Diameter of growth inhibition zone, SP [17] | Diameter of growth inhibition zone, AN [18] | Diameter of growth inhibition zone, CA [19] | Diameter of growth inhibition zone, AF [20] | other results
1 | Cc1ccc(S(=O)(=O)N2C(=O)CSC2c2ccc(Cl)cc2)cc1 (stereo not drawn) [5g, 2-(4-Chlorophenyl)-3-[(4-methylphenyl)sulfonyl]-1,3-thiazolidin-4-one] | 4 µg/mL (≈ 10.9 µM) | 8 µg/mL (≈ 21.7 µM) | 32 µg/mL (≈ 87 µM) | 4 µg/mL (≈ 10.9 µM) | 8 µg/mL (≈ 21.7 µM) | 8 µg/mL (≈ 21.7 µM) | 8 µg/mL (≈ 21.7 µM) | 16 µg/mL (≈ 43.5 µM) | 16 µg/mL (≈ 43.5 µM) | 23 ± 0.32 mm | 24 ± 1.5 mm | 12 ± 0.9 mm | 12 ± 0.12 mm | 22 ± 0.63 mm | 18 ± 0.33 mm | 14 ± 0.4 mm | 12 ± 1.43 mm | 18 ± 1.1 mm | 20 ± 1.5 mm | 13 ± 0.63 mm | Diameter of growth inhibition zone, CN [21]: 12 ± 1.8 mm; EC50 [22]: > 100 µM; EC50 [23]: > 100 µM; EC50 [24]: > 100 µM; EC50 [25]: > 100 µM; EC50 [26]: > 100 µM; EC50 [27]: > 100 µM; EC50 [28]: > 100 µM; EC50 [29]: > 100 µM; EC50 [30]: > 100 µM; EC50 [31, 38]: > 100 µM; EC50 [31, 39]: > 100 µM; EC50 [32, 40]: > 100 µM; EC50 [32, 41]: > 100 µM; EC50 [33]: > 100 µM; Minimum cytotoxic conc. [34]: >100 µM; Minimum cytotoxic conc. [35]: >100 µM; Cytotoxicity, Minimum cytotoxic conc. [36]: >100 µM; Minimum cytotoxic conc. [37]: >125 µM
2 | Cc1ccc(S(=O)(=O)N2C(=O)CSC2c2ccccc2)cc1 (stereo not drawn) [5a, 3-[(4-Methylphenyl)sulfonyl]-2-phenyl-1,3-thiazolidin-4-one] | 64 µg/mL (≈ 192 µM) | 128 µg/mL (≈ 384 µM) | > 256 µg/mL | 64 µg/mL (≈ 192 µM) | 128 µg/mL (≈ 384 µM) | 32 µg/mL (≈ 96 µM) | 64 µg/mL (≈ 192 µM) | 64 µg/mL (≈ 192 µM) | 128 µg/mL (≈ 384 µM) | 13.2 ± 1.1 mm | 12.5 ± 0.6 mm | 07 ± 1.5 mm | 07 ± 1.74 mm | 13.8 ± 0.9 mm | 08 ± 0.4 mm | 10 ± 0.4 mm | 08 ± 0.8 mm | 10.1 ± 1.1 mm | 10.8 ± 2.3 mm | 10.2 ± 1.2 mm | Diameter of growth inhibition zone, CN [21]: 8.2 ± 0.5 mm; EC50 [22]: > 100 µM; EC50 [23]: > 100 µM; EC50 [24]: > 100 µM; EC50 [25]: > 100 µM; EC50 [26]: > 100 µM; EC50 [27]: > 100 µM; EC50 [28]: > 100 µM; EC50 [29]: > 100 µM; EC50 [30]: > 100 µM; EC50 [31, 38]: > 100 µM; EC50 [31, 39]: > 100 µM; EC50 [32, 40]: > 100 µM; EC50 [32, 41]: > 100 µM; EC50 [33]: > 100 µM; Minimum cytotoxic conc. [34]: >100 µM; Minimum cytotoxic conc. [35]: >100 µM; Cytotoxicity, Minimum cytotoxic conc. [36]: >100 µM; Minimum cytotoxic conc. [37]: >125 µM
3 | Cc1ccc(S(=O)(=O)N2C(=O)CSC2c2cccc([N+](=O)[O-])c2)cc1 (stereo not drawn) [5p, 3-[(4-Methylphenyl)sulfonyl]-2-(3-nitrophenyl)-1,3-thiazolidin-4-one] | 32 µg/mL (≈ 84.6 µM) | 64 µg/mL (≈ 169 µM) | 16 µg/mL (≈ 42.3 µM) | 32 µg/mL (≈ 84.6 µM) | 64 µg/mL (≈ 169 µM) | 8 µg/mL (≈ 21.1 µM) | 4 µg/mL (≈ 10.6 µM) | 8 µg/mL (≈ 21.1 µM) | 2 µg/mL (≈ 5.28 µM) | 16 ± 0.69 mm | 14 ± 1.1 mm | 12 ± 0.1 mm | 14 ± 0.75 mm | 16 ± 0.9 mm | 10 ± 0.4 mm | 12 ± 1.56 mm | 08 ± 0.87 mm | 20 ± 0.9 mm | 22 ± 1.2 mm | 20 ± 1.1 mm | Diameter of growth inhibition zone, CN [21]: 19 ± 1.0 mm; EC50 [22]: > 100 µM; EC50 [23]: > 100 µM; EC50 [24]: > 100 µM; EC50 [25]: > 100 µM; EC50 [26]: > 100 µM; EC50 [27]: > 100 µM; EC50 [28]: > 100 µM; EC50 [29]: > 100 µM; EC50 [30]: > 100 µM; EC50 [31, 38]: > 100 µM; EC50 [31, 39]: > 100 µM; EC50 [32, 40]: > 100 µM; EC50 [32, 41]: > 100 µM; EC50 [33]: > 100 µM; Minimum cytotoxic conc. [34]: >100 µM; Minimum cytotoxic conc. [35]: >100 µM; Cytotoxicity, Minimum cytotoxic conc. [36]: >100 µM; Minimum cytotoxic conc. [37]: >125 µM
